The nature of data set [1]: folding enthalpy; higher = less favourable; fluorescence melt of hairpins on a sequencing array, two-state fit. The settings on record: sodium 0.088 M. The essentials: (§1)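 Folding enthalpy and melting temperature come from bootstrapped two-state fits to Cy3 fluorescence of library hairpins carrying annealed Cy3 and quencher oligos on a sequenced MiSeq flow cell. Imaging was done in 50 mM Na-HEPES pH 8.0, 25 mM NaCl, stepping by 2.5 °C up to 60 °C, and signals were normalised to pre-quench Cy3 and to control constructs. Results of four replicates were combined by inverse variance, and fitted temperatures were raised by 9.35 °C to match UV melts.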

Data set [2] can be described thus: melting temperature; fluorescence melt of hairpins on a sequencing array, two-state fit, raised by 9.35 °C to match UV melts. The settings on record: sodium 0.088 M. In outline:
as §1

As to GCGTAGCGAAAGCTATGC ((.((((....)))).)), the folding enthalpy in data set [1] is -18 kcal/mol. The Tm in data set [2] is 62.4 °C.

Regarding GATCTAAGAATAGATC ((((((....)))))), the folding enthalpy in data set [1] is -20.4 kcal/mol. Moreover, in data set [2], the Tm was 34 °C.

On to GCGAATATCGC ((((...)))), for which, in data set [1], the folding enthalpy was -16.6 kcal/mol. Moreover, the Tm in data set [2] is 46.5 °C.

Turning to GAAAGACGAAAGTCCTTC (((.(((....))).))), the folding enthalpy in data set [1] was -15.6 kcal/mol. In data set [2], the Tm came out at 32.8 °C.

For the sequence GCTATTACGAAAGTAAGC (((..(((....)))))), in data set [1], the folding enthalpy was -13.6 kcal/mol. Moreover, in data set [2], the Tm is 30 °C.

As to GAGGAAGGAAACTTCTTC ((.((((....)))).)), in data set [1], the folding enthalpy is -16.7 kcal/mol. Also, the Tm in data set [2] came to 33.9 °C.

For GACTGCGGAAACGCGGTC (((.(((....))).))), the folding enthalpy in data set [1] is -34.1 kcal/mol. The Tm in data set [2] turned out to be 63.5 °C.

For the sequence GCTAAGCGAAAGCACAGC (((..((....))..))), the folding enthalpy in data set [1] is -21.7 kcal/mol. Also, the Tm in data set [2] amounted to 42.7 °C.

Regarding GGATACCGAAAGGTCTCC (((.(((....))).))), the folding enthalpy in data set [1] is -25.3 kcal/mol. For the same sequence, in data set [2], the Tm worked out at 47.6 °C.

Take GATCCCCTCGGGGATC ((((((....)))))): the folding enthalpy in data set [1] was -32.5 kcal/mol. Further, the Tm in data set [2] was found to be 67.6 °C.

Turning to GGTGTGGGAAACCACATC (.(((((....))))).), the folding enthalpy in data set [1] was -21.1 kcal/mol. In addition, the Tm in data set [2] worked out at 51.2 °C.

On to GGCCTACGAAAGTAAGCC (((.(((....))).))), for which, in data set [1], the folding enthalpy was -35 kcal/mol. The Tm in data set [2] was determined as 49.5 °C.

Regarding GGTCGGCCGAAAGGCACC (((..(((....)))))), the folding enthalpy in data set [1] was -10.9 kcal/mol. In addition, the Tm in data set [2] worked out at 34.7 °C.

On to GTACGGGGAAACCCATAC (((.(((....))).))), for which the folding enthalpy in data set [1] was -21.9 kcal/mol. Also, the Tm in data set [2] came to 35 °C.

Consider GATCCGCCGTCGGATC ((((((....)))))), for which the folding enthalpy in data set [1] is -40.7 kcal/mol. For the same sequence, in data set [2], the Tm amounted to 56.9 °C.

For the sequence GATCGTGACACGATC ((((((...)))))), the folding enthalpy in data set [1] is -40.4 kcal/mol. Moreover, the Tm in data set [2] was determined as 59.9 °C.

Consider GTGCTCGAAAGAGTTCAC ((((((....)))..))), for which the folding enthalpy in data set [1] was -13.6 kcal/mol. In addition, the Tm in data set [2] was 34.6 °C.

For CGAACGGAAACGTGTCG ((((((....))).))), in data set [1], the folding enthalpy was -23.1 kcal/mol. Besides, the Tm in data set [2] was 38.5 °C.

With GCTACCGAAAGGTTAAGC ((((((....)))..))), the folding enthalpy in data set [1] is -19.6 kcal/mol. In addition, the Tm in data set [2] stood at 39.4 °C.

Take GTCTGACGAAAGTCCGAC (((.(((....))).))): in data set [1], the folding enthalpy is -28.5 kcal/mol. For the same sequence, the Tm in data set [2] was 49 °C.

Regarding GACAAGGGAAACCTCGTC (((.(((....))).))), in data set [1], the folding enthalpy is -22.6 kcal/mol. The Tm in data set [2] turned out to be 34.5 °C.

Turning to GATCTTATGTAAGATC ((((((....)))))), in data set [1], the folding enthalpy is -36.6 kcal/mol. For the same sequence, in data set [2], the Tm was found to be 45.2 °C.

Regarding GCGGCAGGAAACTGCTGC ((.((((....)))).)), the folding enthalpy in data set [1] was -43.2 kcal/mol. Further, the Tm in data set [2] worked out at 62.9 °C.

On to GGTTTAGAAATAAACC ((((((....)))))), for which, in data set [1], the folding enthalpy is -29.2 kcal/mol. Besides, the Tm in data set [2] worked out at 45.3 °C.

Turning to GTGAGCGAAAGCTCCAC ((((((....))).))), in data set [1], the folding enthalpy is -11.3 kcal/mol. For the same sequence, in data set [2], the Tm worked out at 48.3 °C.

GAAGACCGAAAGGTTTC (((.(((....)))))): the folding enthalpy in data set [1] was -13.9 kcal/mol. Moreover, the Tm in data set [2] came out at 37 °C.

As to GTGGTAGGAAACTGTCAC (((..((....))..))), in data set [1], the folding enthalpy is -17.3 kcal/mol. For the same sequence, the Tm in data set [2] was 32.9 °C.

As for GCAGAGCGAAAGCGCCGC ((.(.((....)).).)), the folding enthalpy in data set [1] is -28.2 kcal/mol. The Tm in data set [2] is 64 °C.

For the sequence GCTACCGAAAGGTACAGC ((((((....)))..))), the folding enthalpy in data set [1] was -13.6 kcal/mol. The Tm in data set [2] turned out to be 42.5 °C.

In the case of GTTGATGGAAACGTCAAC (((((.(....).))))), the folding enthalpy in data set [1] was -42.9 kcal/mol. Further, the Tm in data set [2] came to 47.1 °C.

For GCGCGAGGAAACTCGCAC (.(((((....))))).), the folding enthalpy in data set [1] is -11.4 kcal/mol. Moreover, the Tm in data set [2] is 49.4 °C.

As to GCTTAATCGAAAGATAGC (((..(((....)))))), the folding enthalpy in data set [1] was -16.4 kcal/mol. The Tm in data set [2] was 30.8 °C.

Turning to GAGGTGGGAAACCATCTC (((.(((....))).))), in data set [1], the folding enthalpy was -31.3 kcal/mol. Further, the Tm in data set [2] was determined as 47.7 °C.

As for GGAACCGAAAGGTGTTCC ((((((....)))..))), in data set [1], the folding enthalpy is -17.6 kcal/mol. The Tm in data set [2] is 40.5 °C.

Consider GATGACGGAAACGTCATC (((((((....))))))), for which the folding enthalpy in data set [1] is -37.1 kcal/mol. In data set [2], the Tm turned out to be 67.5 °C.

GCTCCATCGAAAGATAGC (((..(((....)))))): the folding enthalpy in data set [1] was -10.7 kcal/mol. Also, the Tm in data set [2] is 24.6 °C.

Take GATGCGGAAACGCATC ((((((....)))))): in data set [1], the folding enthalpy is -31.3 kcal/mol. The Tm in data set [2] turned out to be 68.2 °C.

The record behind these values is the array DNA melting data of Ke et al. (doi:10.1101/2024.01.08.574731).
